# Compounds with a hit are over-represented: about 2.4% of the library has one in this group of screens.
# MT stabilizer: microtubule stabilizers in HeLa cells; HeLa tubulin immunostaining HCS, 24 h; share of cells brighter than vehicle mean+2SD; % tubulin-high responders, % at 10 µM; 200,000 tested, 0.83% active; AID 2205;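 active means plate Z-score above 3 for both tubulin-high and condensed-nucleus cell shares, with cell loss under 80%, at 10 µM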;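 further: anti alpha tubulin signal scored within the nucleus-defined area of each cell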
# HSV augment: HSV replication enhancement. maximum fold increase. 220,000 tested, 0.005% active. HSV replication augmentation in cells, fold increase; in the data active means maximum fold increase above about 1.5; inconclusive means no clear call, values can overlap the other calls; tested in PC3 cells
# bCat nuc transl: alters nuclear translocation of beta-catenin in HeLa cells; immunofluorescence imaging; nuclear translocation activity, % at 5 µM; 190,000 tested, 0.3% active; AID 1665;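 active means nuclear translocation activity above 50% at 5 µM, with a well cell count of 50 or more; inconclusive means wells under 50 cells across six images, flagged as toxic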;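 further: per-cell ratio of nuclear to cytoplasmic median beta-catenin stain intensity; plate controls were DMSO negative control for no effect and GSK-3 inhibitor IX positive control for full effect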
#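 System: Human HeLa cells, endogenous beta-catenin | Compound dosing: 5 µM primary, 0.02–20 µM confirmation | Timing: 24 h compound exposure at 37°C, 5% CO2 | Measured by: Fluorescence imaging of beta-catenin antibody stain plus DAPI | Read-out basis: % activation of per-cell nuclear versus cytoplasmic median beta-catenin signal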
# ROMK mod: modulates human ROMK potassium channel activity; AID 1918; 130,000 tested, 2% active; Tet-inducible ROMK, thallium flux fluorescence; actives lie on both sides; P48048; B-score at 10 µM;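 active means signal ratio slope over the read window, or its plate-corrected B-score, at least 3 SD from the plate mean, either direction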;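 further: B-score of the F/F0 ratio slope over 7 to 12 s after thallium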
# Target sequence (P48048 whole entry, looked up): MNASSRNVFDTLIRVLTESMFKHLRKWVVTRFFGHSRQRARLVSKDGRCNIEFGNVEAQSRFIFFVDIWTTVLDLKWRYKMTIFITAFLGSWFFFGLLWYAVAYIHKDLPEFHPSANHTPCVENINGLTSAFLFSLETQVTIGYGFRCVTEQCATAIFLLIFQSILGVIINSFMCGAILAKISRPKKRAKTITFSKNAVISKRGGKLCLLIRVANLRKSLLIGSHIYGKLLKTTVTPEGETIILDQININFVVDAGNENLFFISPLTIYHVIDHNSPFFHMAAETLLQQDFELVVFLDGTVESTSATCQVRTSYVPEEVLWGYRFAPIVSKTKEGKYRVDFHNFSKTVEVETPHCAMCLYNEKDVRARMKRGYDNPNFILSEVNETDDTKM
# INS promoter inh: TRM-6 insulin promoter activity inhibition; TRM-6 cells, insulin promoter-eGFP reporter, imaging; reporter expression induced with tamoxifen; AID 1273; inhibition, % at 2 µM; 130,000 tested, 0.9% active;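 active means inhibition above the mean plus 3 SD, with well images judged a real hit on visual review, cut at about 60% in these data, passing the limit was not always enough; inconclusive means inhibition over the cutoff but images rejected on review; inactive means inhibition not above the cutoff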
# * marks the source's active call; other numbers are inactive results; i = inactive; ? = inconclusive; . = no result shown.
SMILES,MT stabilizer,HSV augment,bCat nuc transl,ROMK mod,INS promoter inh
CCCC[C@@H]1CCCO[C@@](C(=O)NCc2ccc(C)o2)(C(F)(F)F)C1,.,i,.,.,.
O=C(OCCN1C(=O)c2cccc3c(N4CCOCC4)ccc(c23)C1=O)c1cc(Cl)cc(Cl)c1,30.4*,?,.,.,-203.6
COc1ccc(NS(=O)(=O)c2cc(C)ccc2NC(=O)c2cc(C)oc2C)cc1,20.7*,i,.,.,27.3
O=C(NCc1ccc(Cl)cc1)C(=O)NCC1OCCN1C(=O)c1ccc(Cl)cc1 (stereo unspecified),1.7,i,-1.5,0.423,69.2*
O=C(Nc1ccccc1N(C(=O)c1ccco1)S(=O)(=O)c1cccs1)c1ccco1,11.4*,i,.,0.934,-7.2
COc1ccc(N2CCN(C(=O)c3cccc(Br)c3)CC2)c([N+](=O)[O-])c1,1.9,i,-4.6,-0.585,.
COc1cccc(/C=C/C(=O)c2ccc(NC3=NCCCS3)cc2)c1,16.2*,i,9.9,0.586,0.0
CC1CCCC(C)N1/N=C/c1ccccc1C(=O)O (stereo unspecified),2.6,i,-4.6,-0.905,72.2*
CC(CCc1ccco1)NC(=O)CSc1cc(=O)n(C)c2ccccc12 (stereo unspecified),3.4,i,-3.1,0.445,-35.7
S=c1nc(-c2ccc(Br)cc2)[nH]c2ccccc12,.,i,-0.9,.,.
CC(C)(C)C(=O)N/C(N)=N/c1nc2ccccc2o1,.,i,-2.5,.,.
CCn1c2ccccc2c2cc(NC(=O)c3cc(OC)c(OC)c(OC)c3)ccc21,23.3*,i,3.8,.,32.1
Cn1c(=O)n(-c2ccc(Cl)cc2)c(=O)c2c3c(sc21)COC(C)(C)C3,2.3,i,-2.4,.,30.2
N=C1/C(=C/c2ccc(-c3cccc(C(=O)O)c3)o2)C(=O)N=C2SC=C(c3ccccc3)N12,2.7,i,-0.1,2.26*,.
CC(=O)[C@H]1[C@H](c2cccc(Cl)c2)C(C#N)(C#N)[C@@H]2c3ccccc3C=CN21,4.5,i,2.4,.,.
COc1ccc(/C=N/NC(=O)CCSc2nc3ccccc3s2)cc1OC,2.0,i,2.1,-0.887,-21.4
CCn1c2ccccc2c2cc(NC(=O)COc3ccc(OC)cc3)ccc21,1.9,i,.,.,12.0
CCCCCn1nc(C)c(/C=N/NC(=O)c2ccoc2C)c1C,3.2,i,-0.2,.,93.3*
Cc1ccccc1OCCOc1ccccc1C=C(C#N)C#N,6.5,i,0.7,.,-120.7
CC1(c2nnc(-c3cccc(Cl)c3)o2)CC(c2ccccc2)=NO1 (stereo unspecified),.,i,.,.,.
CCOCCCNC(=O)/C(C#N)=C/c1cc(C)c(O)c(C)c1,2.6,i,-1.9,1.51,.
COC(=O)c1ccc(Nc2cc(C)nc3ccccc23)cc1,.,i,78.7*,.,.
CC(C)CC(NC(N)=O)C(=O)Nc1ccc(Oc2ccccc2)cc1 (stereo unspecified),1.9,i,-2.1,1.21,.
Cc1ccc(C(=O)NNC(=S)NC(=O)c2ccco2)cc1,7.6,i,0.1,3.59*,.
CS(=O)(=O)Nc1ccc(C(=O)Nc2cccc([N+](=O)[O-])c2)cc1,3.8,i,-1.0,-0.016,-5.6
SMILES,MT stabilizer,HSV augment,bCat nuc transl,ROMK mod,INS promoter inh
C=CCn1c(C)cc(C(=O)CSc2nnc(NCc3ccccc3)s2)c1C,40.4*,.,-4.2,0.083,-22.2
O=[N+]([O-])c1ccc2nc(-c3ccncc3)[nH]c2c1,.,i,-4.5,.,.
Cc1ccc2c(c1)C1CN(C)CCC1N2Sc1ccccc1[N+](=O)[O-] (stereo unspecified),.,i,-1.1,.,.
CCCCCOc1ccc(C(=O)NCC(=O)NCC(=O)OCC)cc1,36.0*,i,8.7,0.883,.
CNc1oc(Cc2cccc3ccccc23)nc1C#N,6.9,i,-2.9,-1.76,58.8
N=C1/C(=C/c2cccn2CCOc2ccccc2)C(=O)N=C2SC=C(c3ccccc3)N12,30.4*,i,35.7,-0.43,-11.1
CCCCC1=NN(C(=O)c2ccco2)C(O)(C(F)(F)F)C1 (stereo unspecified),15.1*,i,13.2,0.331,.
C=CCn1c(SCC(=O)N2CCN(c3ccccc3)CC2)nnc1-c1ccco1,3.6,i,.,.,76.9*
CC(C)C(=O)Nc1ccc([N+](=O)[O-])c(C(F)(F)F)c1,5.6,i,-3.2,0.0192,86.7*
Cc1cccc(N/N=C(\C#N)S(=O)(=O)C(C)(C)C)c1,2.7,i,-0.9,-0.713,90.9*
CCn1c2ccccc2c2cc(/C=N/NC(=O)c3cc(O)cc(O)c3)ccc21,3.1,i,0.5,-0.426,.
CC(=O)c1ccc(Nc2cc(C)nc3c(C)cc(C)cc23)cc1,20.0*,i,123.7*,2.51,.
COc1ccc(/C=N/OC(=O)Nc2ccccc2OC)cc1,18.9*,i,-0.7,0.605,8.1
Fc1ccc(Br)cc1C1C=C(c2ccc(Br)s2)Nc2ncnn21 (stereo unspecified),6.0,?,50.3*,.,.
c1ccc(Nc2nc(-c3ccccn3)cs2)cc1,2.3,i,-0.6,-0.157,2.9
CNC(=S)/N=C/NOCc1ccc(Cl)cc1Cl,5.4,i,-3.1,-1.19,-3.7
COc1ccc(-c2c([C@H]3[C@H]4C=CC[C@@H](C)[C@@H]4C(=O)N3Cc3ccccc3)ccc3ccccc23)cc1OC,.,i,0.9,.,.
Cc1ccc2cccc(Oc3ccc([N+](=O)[O-])cc3[N+](=O)[O-])c2n1,15.8*,i,.,.,0.0
Nc1ccc(-c2nc3ccccc3[nH]2)cc1,6.8,i,-0.8,.,.
CCN1CCN(c2cc(C)c3cc(NC(=O)c4ccc(Br)o4)ccc3n2)CC1,25.1*,i,2.4,0.841,0.0
Cc1nc2c3cc(F)ccc3n(Cc3ccccc3)c2s1,28.0*,i,-0.3,0.245,53.3
CCN(c1ccccc1)S(=O)(=O)c1ccc(C(=O)Nc2nnc(C3CC3)o2)cc1,5.1,i,-4.7,0.67,77.8*
NC(=O)CC[C@@H]1NC(=O)[C@@H]2CCCN2C(=O)c2cc([N+](=O)[O-])cc(I)c2NCCC[C@@H](C(N)=O)NC1=O,4.8,i,.,0.613,36.4
O=C(NC(=O)N1CCN(c2ccc([N+](=O)[O-])cn2)CC1)c1c(Cl)cccc1Cl,.,i,-0.2,-0.685,.
COc1ccc([N+](=O)[O-])cc1COc1cc(C)cc2oc(=O)cc(-c3ccccc3)c12,17.5*,i,-4.6,.,.
SMILES,MT stabilizer,HSV augment,bCat nuc transl,ROMK mod,INS promoter inh
CCCCN(C(=O)/C=C/c1ccco1)c1c(N)n(CCC)c(=O)[nH]c1=O,7.2,i,-2.6,0.366,.
COc1ccc(NC(=O)c2ccc(S(=O)(=O)N(C)c3ccccc3)cc2)cn1,.,i,-0.2,.,.
COc1ccc(-c2nnn(CCc3nn[nH]n3)n2)cc1,2.7,i,.,.,75.0*
CC1(C)Cc2c(sc3[nH]c(=S)n(Cc4ccco4)c(=O)c23)CO1,2.9,i,0.3,1.02,36.4
Nc1cccc(-c2nc3ccccc3[nH]2)c1,4.1,i,-1.9,0.232,75.0*
N#Cc1cccc(NC(=O)CSc2ccc3c4c(cccc24)C(=O)c2ccccc2-3)c1,5.9,.,-4.4,-4.18*,-233.3
COc1cccc(C2C=C(c3ccc(Br)s3)Nc3ncnn32)c1OC (stereo unspecified),1.8,?,-0.2,.,.
O=C(Nc1ccccc1Cl)O/N=C/c1ccncc1,0.9,i,.,.,10.0

# High-throughput results (PubChem BioAssay)
